Assay results taken from ChEMBL document CHEMBL1135230, “Synthesis of Sordaricin analogues as potent antifungal agents against Candida albicans” (2002).
≈ marks a conversion by molar mass, not a printed value.

Experiments:
Assay type in all cases: functional
Nakaseomyces glabratus = experiment: Tested in vitro for the minimum inhibitory concentration (MIC) against Candida glabrata ATCC 90030
Summary of the method: (§1)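 Broth MIC determined in RPMI1640 at pH 7.0, incubated at 35 °C; MIC taken as the lowest concentration giving 80% inhibition of fungal growth.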

Candida albicans [1] = experiment: Tested in vitro for the minimum inhibitory concentration (MIC) against Candida albicans SANK51486; summary of the method: as §1
Candida albicans [2] = experiment: Tested in vitro for the minimum inhibitory concentration (MIC) against Candida albicans TIMM3164; summary of the method: as §1
Candida albicans [3] = experiment: Tested in vitro for the minimum inhibitory concentration (MIC) against Candida albicans ATCC 64550; summary of the method: as §1
Candida albicans [4] = experiment: Tested in vitro for the minimum inhibitory concentration (MIC) against Candida albicans ATCC 24433; summary of the method: as §1
Candida tropicalis = experiment: Tested in vitro for the minimum inhibitory concentration (MIC) against Candida tropicalis ATCC750; summary of the method: as §1

Structure (SMILES) | MIC (Nakaseomyces glabratus) | MIC (Candida albicans [1]) | MIC (Candida albicans [2]) | MIC (Candida albicans [3]) | MIC (Candida albicans [4]) | MIC (Candida tropicalis)
CC(C)C1=CC2CC3(C=O)[C@@H]4CC[C@@H](C)[C@H]4CC2(CN(C)C2CCCCC2)C13C(=O)O (stereo not given in full) | 8 µg/mL (≈ 18.7 µM) | 8 µg/mL (≈ 18.7 µM) | 16 µg/mL (≈ 37.4 µM) | 16 µg/mL (≈ 37.4 µM) | 8 µg/mL (≈ 18.7 µM) | > 16 µg/mL
CC(C)C1=CC2CC3(C=O)[C@@H]4CC[C@@H](C)[C@H]4CC2(C(=O)NC2CCCCC2)C13C(=O)O (stereo not given in full) | 0.5 µg/mL (≈ 1.17 µM) | > 4 µg/mL | > 4 µg/mL | > 4 µg/mL | > 4 µg/mL | > 4 µg/mL
CC(C)C1=CC2CC3(C=O)[C@@H]4CC[C@@H](C)[C@H]4CC2(CSC2CCCCC2)C13C(=O)O (stereo not given in full) | 0.031 µg/mL (≈ 0.072 µM) | ≤ 0.016 µg/mL | 0.063 µg/mL (≈ 0.146 µM) | 0.125 µg/mL (≈ 0.29 µM) | 0.031 µg/mL (≈ 0.072 µM) | 2 µg/mL (≈ 4.64 µM)
C/C=C/C=C\C(=O)O[C@H]1[C@H](O)[C@H](OCC23C[C@@H]4[C@H](C)CC[C@H]4C4(C=O)CC2C=C(C(C)C)C34C(=O)O)O[C@H](C)[C@H]1OC (stereo not given in full) | > 4 µg/mL | 0.25 µg/mL (≈ 0.426 µM) | 0.5 µg/mL (≈ 0.852 µM) | 0.5 µg/mL (≈ 0.852 µM) | 0.5 µg/mL (≈ 0.852 µM) | 0.5 µg/mL (≈ 0.852 µM)
CC(C)C1=CC2CC3(C=O)[C@@H]4CC[C@@H](C)[C@H]4CC2(CON=C2CCCCC2)C13C(=O)O (stereo not given in full) | 0.063 µg/mL (≈ 0.147 µM) | 0.031 µg/mL (≈ 0.0725 µM) | 0.063 µg/mL (≈ 0.147 µM) | 0.063 µg/mL (≈ 0.147 µM) | 0.031 µg/mL (≈ 0.0725 µM) | 1 µg/mL (≈ 2.34 µM)
CC(C)C1=CC2CC3(C=O)[C@@H]4CC[C@@H](C)[C@H]4CC2(COC2CCCCC2)C13C(=O)O (stereo not given in full) | ≤ 0.063 µg/mL | ≤ 0.063 µg/mL | 0.25 µg/mL (≈ 0.603 µM) | 0.25 µg/mL (≈ 0.603 µM) | 0.125 µg/mL (≈ 0.302 µM) | 2 µg/mL (≈ 4.82 µM)
CC(C)C1=CC2CC3(C=O)[C@@H]4CC[C@@H](C)[C@H]4CC2(/C=N/OC2CCCCC2)C13C(=O)O (stereo not given in full) | 0.125 µg/mL (≈ 0.292 µM) | 0.031 µg/mL (≈ 0.0725 µM) | 0.063 µg/mL (≈ 0.147 µM) | 0.063 µg/mL (≈ 0.147 µM) | 0.031 µg/mL (≈ 0.0725 µM) | 1 µg/mL (≈ 2.34 µM)
CC(C)C1=CC2CC3(C=O)[C@@H]4CC[C@@H](C)[C@H]4CC2(C(=O)OC2CCCCC2)C13C(=O)O (stereo not given in full) | 0.5 µg/mL (≈ 1.17 µM) | ≤ 0.125 µg/mL | 0.25 µg/mL (≈ 0.583 µM) | 0.5 µg/mL (≈ 1.17 µM) | ≤ 0.125 µg/mL | 4 µg/mL (≈ 9.33 µM)
OC(Cn1cncn1)(Cn1cncn1)c1ccc(F)cc1F [FLUCONAZOLE] | > 4 µg/mL | 0.25 µg/mL (≈ 0.816 µM) | > 4 µg/mL | > 4 µg/mL | 0.5 µg/mL (≈ 1.63 µM) | 0.5 µg/mL (≈ 1.63 µM)
CCC(C)n1ncn(-c2ccc(N3CCN(c4ccc(OC[C@H]5CO[C@](Cn6cncn6)(c6ccc(Cl)cc6Cl)O5)cc4)CC3)cc2)c1=O (stereo not given in full) [ITRACONAZOLE] | 1 µg/mL (≈ 1.42 µM) | 0.031 µg/mL (≈ 0.0439 µM) | 0.25 µg/mL (≈ 0.354 µM) | 1 µg/mL (≈ 1.42 µM) | 0.125 µg/mL (≈ 0.177 µM) | 0.5 µg/mL (≈ 0.709 µM)
